ChEMBL document CHEMBL3525913, “Metabolism-dependent inhibition of CYP3A4 by lapatinib: evidence for formation of a metabolic intermediate complex with a nitroso/oxime metabolite formed via a nitrone intermediate” (Drug Metab Dispos, 2013)

How the values were obtained:
[1] = test system: Liver microsome; assay: Drug level in human liver microsomes treated with lapatinib at 50 uM by LC/MS/MS analysis; assay type: ADME
Procedure, shortened: (§1)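 Lapatinib 50 μM (added in DMSO) incubated 30 min at 37°C in 100 mM potassium phosphate pH 7.4 with HLM 1 mg/mL or recombinant CYP3A4+b5 / CYP3A5+b5 100 pmol/mL. Reaction started with NADPH 1 mM. Protein re-isolated by ultracentrifugation (100,000 x g, 4°C, 60 min), washed (KCl/EDTA), resuspended in phosphate buffer, ±2 mM ferricyanide 10 min 37°C, quenched with acetonitrile, then high-resolution LC/MS profiling.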

[2] = target: Cytochrome P450 3A4 (Homo sapiens, UniProt P08684); assay: Activity of recombinant CYP3A4 (unknown origin) assessed as compound formation treated with lapatinib at 50 uM by LC/MS/MS analysis; assay type: ADME; conditions: recombinant enzyme; procedure, shortened: as §1
[3] = Retention time of the compound by LC/MS/MS analysis relative to lapatinib; assay type: physicochemical
Procedure, shortened: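 Phenyl UPLC column (1.7 μm, 2.1 x 100 mm), 0.1% formic acid in water/acetonitrile, 0.4 mL/min. Gradient: 10% organic for 1 min, to 90% over 13 min, held 0.5 min. Detection by accurate-mass MS. Retention times expressed relative to lapatinib.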

[4] = target: Cytochrome P450 3A5 (Homo sapiens, UniProt P20815); assay: Activity of recombinant CYP3A5 (unknown origin) assessed as compound formation treated with lapatinib at 50 uM by LC/MS/MS analysis; assay type: ADME; conditions: recombinant enzyme; procedure, shortened: as §1
Sequence of Cytochrome P450 3A5 (P20815 whole entry): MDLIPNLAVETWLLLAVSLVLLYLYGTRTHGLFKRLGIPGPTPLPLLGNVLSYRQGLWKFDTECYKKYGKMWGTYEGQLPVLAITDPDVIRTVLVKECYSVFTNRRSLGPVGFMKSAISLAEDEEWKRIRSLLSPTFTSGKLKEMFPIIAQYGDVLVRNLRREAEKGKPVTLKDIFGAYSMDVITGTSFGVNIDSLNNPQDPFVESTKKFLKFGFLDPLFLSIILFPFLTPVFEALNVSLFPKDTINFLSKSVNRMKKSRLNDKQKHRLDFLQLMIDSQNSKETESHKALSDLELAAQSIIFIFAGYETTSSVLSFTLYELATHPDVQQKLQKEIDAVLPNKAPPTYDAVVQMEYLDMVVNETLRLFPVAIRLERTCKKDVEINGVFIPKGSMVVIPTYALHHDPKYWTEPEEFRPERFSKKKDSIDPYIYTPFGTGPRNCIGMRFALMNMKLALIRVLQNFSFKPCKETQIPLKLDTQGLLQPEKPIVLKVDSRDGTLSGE

Sequence of Cytochrome P450 3A4 (P08684 whole entry): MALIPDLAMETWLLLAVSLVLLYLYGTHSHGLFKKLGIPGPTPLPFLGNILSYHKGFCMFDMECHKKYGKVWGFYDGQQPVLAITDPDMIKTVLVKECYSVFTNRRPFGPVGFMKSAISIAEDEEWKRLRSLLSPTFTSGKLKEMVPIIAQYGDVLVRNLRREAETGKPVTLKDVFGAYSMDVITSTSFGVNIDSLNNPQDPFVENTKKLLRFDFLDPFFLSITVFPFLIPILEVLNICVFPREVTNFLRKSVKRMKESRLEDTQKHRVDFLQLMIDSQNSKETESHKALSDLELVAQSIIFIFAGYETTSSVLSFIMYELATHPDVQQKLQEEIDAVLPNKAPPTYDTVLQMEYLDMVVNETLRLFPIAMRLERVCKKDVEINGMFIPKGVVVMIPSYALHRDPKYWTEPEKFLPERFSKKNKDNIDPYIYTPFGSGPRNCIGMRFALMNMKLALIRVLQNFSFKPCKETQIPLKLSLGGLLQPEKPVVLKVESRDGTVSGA

Row | SMILES | Drug metabolism [1] | Drug metabolism [2] | Ratio [3] | Drug metabolism [4]
1 | NCc1ccc(-c2ccc3ncnc(Nc4ccc(OCc5cccc(F)c5)c(Cl)c4)c3c2)o1 | metabolite_detected | metabolite_detected | 0.97 | metabolite_detected
2 | O/N=C/c1ccc(-c2ccc3ncnc(Nc4ccc(OCc5cccc(F)c5)c(Cl)c4)c3c2)o1 | metabolite_detected | metabolite_detected | 1.18 | metabolite_detected
3 | CS(=O)(=O)CCNC(O)c1ccc(-c2ccc3ncnc(Nc4ccc(O)c(Cl)c4)c3c2)o1 (stereo unspecified) | metabolite_detected | metabolite_detected | 0.78 | metabolite_detected
4 | OCc1ccc(-c2ccc3ncnc(Nc4ccc(OCc5cccc(F)c5)c(Cl)c4)c3c2)o1 | metabolite_detected | metabolite_detected | 1.13 | metabolite_detected
